What all share (type): functional, cell-based
In one assay the test system is A549. The assay is described as follows: Antiproliferative activity against human A549 cells after 72 hrs by MTT assay. To be noted: for IC50: A549, 72 h. The gist of the method:
(§1)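 Human tumour lines HGC-27 (stomach), A-549 (lung), HeLa (cervical) and MV4-11 (leukemia) tested in a standard MTT assay, with taxol as positive control. Each assay repeated more than three times. IC50 calculated by the Reed and Muench method, reported as mean ± SD.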
(Tetrazolium assays rely on reduction of a dye to a coloured formazan, in cell work by metabolically active cells.)

The subject of another assay is HGC-27. The assay is described as follows: Antiproliferative activity against human HGC27 cells after 72 hrs by MTT assay. To be noted: for IC50: HGC-27, 72 h. The gist of the method: as §1
In the next assay the test system is HeLa. The assay is described as follows: Antiproliferative activity against human HeLa cells after 72 hrs by MTT assay. A digest of the protocol:
as §1

The test system of a further assay is MV4-11. The assay is described as follows: Antiproliferative activity against human MV411 cells after 72 hrs by MTT assay. Particulars: for IC50: MV4-11, 72 h. A digest of the protocol: as §1

Activity calls are given as the source filed them. The rule behind the calls is not given here.

Results on 25 compounds are retold here after ChEMBL document CHEMBL4196208, “Antiproliferative Sesquiterpenoids from Ligularia rumicifolia with Diverse Skeletons” (J Nat Prod, 2018).

In general, IC50 refers to the concentration that inhibits the measured activity by half. A lower IC50 goes with greater potency in that assay.

For `C=C(C(CC=C(C)C)OC(=O)/C(C)=C\C)[C@@H]1[C@@H](O)[C@@H](OC(=O)/C(C)=C\C)[C@](C)(O)C(=O)[C@H]1OC(C)=O` (stereo not given in full), the result in the assay with A549, in the assay on HGC-27, in the assay with HeLa and with MV4-11 was inactive.
For `C=C(C(CC=C(C)C)OC(=O)/C(C)=C\C)[C@@H]1C[C@H](Cl)[C@](C)(O)C(=O)[C@H]1OC(C)=O` (stereo not given in full), the outcome in the assay on A549, with HGC-27, with HeLa and in the assay on MV4-11 was inactive.
In the case of `C=C(C(CC=C(C)C)OC(=O)/C(C)=C\C)[C@@H]1C[C@H](O)[C@](C)(OC)C(=O)[C@H]1OC(=O)/C(C)=C\C` (stereo not given in full), the outcome in the assay with A549, in the assay with HGC-27, with HeLa and in the assay with MV4-11 was inactive.
`C=C1[C@H]2[C@@H](/C(=C\C)C(=O)[C@H]2OC(=O)C(C)CC)[C@H]([C@@]2(C)CO2)[C@@H](OC(=O)/C(C)=C\C)[C@H]1OC(=O)/C=C(\C)CC` (stereo not given in full): the result in the assay with A549, in the assay on HGC-27, in the assay on HeLa and with MV4-11 was inactive.
`C/C=C(/C)C(=O)O[C@@H]1CCC2=CC(=O)[C@H]([C@]3(C)CO3)C[C@]2(C)[C@H]1C`: the outcome in the assay on A549, in the assay with HGC-27, in the assay with HeLa and in the assay on MV4-11 was inactive.
As for `C=C1[C@H]2[C@@H](/C(=C\C)C(=O)[C@H]2OC(=O)C(C)CC)[C@H]([C@@]2(C)CO2)[C@@H](OC(=O)C(C)CC)[C@H]1OC(=O)/C=C(\C)CC` (stereo not given in full), the outcome in the assay with A549, with HGC-27, in the assay with HeLa and with MV4-11 was inactive.
Regarding `C=C(C)[C@@H]1C[C@@]2(C)C(=CC1=O)CC[C@@H](OC(=O)CC(C)C)[C@@H]2C`, the IC50 in the assay on A549 came out at 9.7 µM; in the assay with HGC-27 it was 5.3 µM; in the assay on HeLa, 6.6 µM; in the assay with MV4-11 it was 7.5 µM.
On to `C=C1[C@@H]2[C@H](OC(=O)C(C)CC)[C@H](OC(C)=O)[C@H]([C@@H](C)OC(=O)C[C@@H](C)O)[C@H]2[C@H]([C@@]2(C)CO2)[C@@H](OC(=O)CC(C)CC)[C@H]1OC(=O)/C=C(\C)CC` (stereo not given in full), for which the result in the assay with A549, in the assay on HGC-27, in the assay on HeLa and in the assay on MV4-11 was inactive.
On to `C=C(c1ccc(C)c(O)c1O)C(CC=C(C)C)OC(=O)/C(C)=C\C` (stereo not given), for which the outcome in the assay on A549, in the assay on HGC-27, in the assay with HeLa and with MV4-11 was inactive.
Regarding `C=C(C(CC=C(C)C)OC(=O)/C(C)=C\C)[C@@H]1[C@H](OC(=O)/C(C)=C\C)[C@@H]2O[C@]2(C)C(=O)[C@H]1OC(C)=O` (stereo not given in full), the result in the assay with A549, in the assay on HGC-27, in the assay on HeLa and with MV4-11 was inactive.
On to `C/C=C(/C)C(=O)OC(CC=C(C)C)/C(C)=C1\C[C@@H](O)C(C)=C(OC(C)=O)C1=O` (stereo not given in full), for which the result with A549, with HGC-27, with HeLa and in the assay with MV4-11 was inactive.
Take `C=C(C(CC=C(C)C)OC(=O)/C(C)=C\C)[C@H]1C[C@@H](O)C(C)=C(OC(C)=O)C1=O` (stereo not given in full): the result with A549, in the assay on HGC-27, in the assay with HeLa and with MV4-11 was inactive.
Consider `C=C(C)[C@@H]1C[C@@]2(C)C(=CC1=O)[C@@H](O)C[C@@H](OC(=O)/C(C)=C\C)[C@@H]2C`, for which the IC50 was determined as 6.3 µM with A549, 2.1 µM with HGC-27, 2.4 µM with HeLa and 0.5 µM with MV4-11.
On to `C=C(C)[C@@H]1C[C@@]2(C)C(=CC1=O)CC[C@@H](OC(=O)CC(C)CC)[C@@H]2C` (stereo not given in full), for which the IC50 came out at 6.6 µM in the assay on A549, 3.6 µM in the assay on HGC-27, 3.3 µM in the assay with HeLa and 1.1 µM in the assay with MV4-11.
Consider `C=C1CO[C@H]2C[C@@H]1Cc1c2ccc(O)c1C`, for which the outcome in the assay with A549, in the assay with HGC-27, with HeLa and with MV4-11 was inactive.
On to `C=C(C)[C@@H]1C[C@@]2(C)C(=CC1=O)[C@H](O)C[C@@H](OC(=O)/C(C)=C\C)[C@@H]2C`, for which the IC50 in the assay on A549 was 13.5 µM; with HGC-27, 7.2 µM; in the assay on HeLa, 5.7 µM; in the assay on MV4-11, 2.5 µM.
`C/C=C(/C)C(=O)OC1=C(C)[C@H](O)C/C(=C(/C)C(CC=C(C)C)OC(=O)/C(C)=C\C)C1=O` (stereo not given in full): the result in the assay on A549, in the assay with HGC-27, with HeLa and in the assay on MV4-11 was inactive.
With `C=C(C)[C@@H]1CCc2ccc(O)c(C)c2C1`, the outcome with A549, with HGC-27, in the assay with HeLa and in the assay with MV4-11 was inactive.
On to `C=C(C(CC=C(C)C)OC(=O)/C(C)=C\C)[C@@H]1C[C@@H]2O[C@]2(C)C(=O)[C@@H]1OC(C)=O` (stereo not given in full), for which the outcome in the assay on A549, in the assay on HGC-27, with HeLa and in the assay on MV4-11 was inactive.
As for `C=C(C(CC=C(C)C)OC(=O)/C(C)=C\C)[C@@H]1C[C@H](O)[C@](C)(OC)C(=O)[C@H]1OC(C)=O` (stereo not given in full), the result with A549, in the assay on HGC-27, in the assay on HeLa and with MV4-11 was inactive.
As for `C=C(C(/C=C/C(C)(C)O)OC(=O)/C(C)=C\C)[C@@H]1[C@H](OC(=O)/C(C)=C\C)[C@@H]2O[C@]2(C)C(=O)[C@H]1OC(C)=O` (stereo not given in full), the outcome in the assay on A549, in the assay with HGC-27, with HeLa and with MV4-11 was inactive.
Regarding `C=C(C(CC=C(C)C)OC(=O)/C(C)=C\C)[C@@H]1C(=O)C(OC(C)=O)=C(C)[C@H](O)[C@H]1OC(=O)/C(C)=C\C` (stereo not given in full), the 50% inhibitory concentration (IC50) with A549 is 9.8 µM; in the assay on HGC-27, 2.2 µM; in the assay with HeLa, 6.3 µM; in the assay with MV4-11 it was 2.9 µM.
In the case of `C=C1[C@H]2[C@@H]([C@@H]([C@@H](C)OC)C(=O)[C@H]2OC(=O)C(C)CC)[C@H]([C@@]2(C)CO2)[C@@H](OC(=O)/C(C)=C\C)[C@H]1OC(=O)/C=C(\C)CC` (stereo not given in full), the result with A549, in the assay on HGC-27, in the assay with HeLa and in the assay with MV4-11 was inactive.
`C/C=C(/C)C(=O)O[C@@H]1CCC2=CC(=O)[C@@H]([C@@]3(C)CO3)C[C@]2(C)[C@H]1C`: the result in the assay with A549, with HGC-27, in the assay with HeLa and in the assay on MV4-11 was inactive.
`C=C(C)[C@@H]1C[C@@]2(C)C(=CC1=O)CC[C@@H](OC(=O)/C(C)=C/C)[C@@H]2C`: the outcome in the assay on A549, in the assay on HGC-27, with HeLa and with MV4-11 was inactive.
